Results from ChEMBL document CHEMBL1143331, “The synthesis and structure-activity relationship of substituted N-phenyl anthranilic acid analogs as amyloid aggregation inhibitors” (Bioorg Med Chem Lett, 2009).

assay: Inhibition of amyloid beta (1 to 40) aggregation by beta amyloid self seeding radioassay
How it was run: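 Aβ(1-40) at 30 μM unlabeled, plus a tracer amount of 125I-Aβ(1-40), incubated with compound in 50 mM NaPi, 150 mM NaCl, 1 M urea, 0.02% w/v NaN3, pH 7.5. Radiolabeled fibrils retained on a 0.2 µm filter were measured. Eight compound concentrations were tested, and IC50 was taken by logit transformation of the titration curves. Values are the average of two separate experiments.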

Point of comparison: `Cc1ccc(CCCc2ccc(Nc3cc(F)ccc3C(=O)O)cc2)cc1C`, IC50 12 µM. Against it:
- O=C(O)c1cc([N+](=O)[O-])ccc1Nc1ccc(CCc2ccccc2)cc1 — 5.8-fold higher, 70 µM
- CCN(CC)c1ccc(CCCc2ccc(Nc3ccccc3C(=O)O)cc2)cc1 — 4-fold lower, 3 µM
- O=C(O)c1cc([N+](=O)[O-])ccc1Nc1ccc(CCc2ccc(F)c(F)c2)cc1 — 3.4-fold higher, 41 µM
- O=C(O)c1ccccc1Nc1ccc(CCc2cccc(Cl)c2)cc1 — higher, > 100 µM
- Cc1ccc(CCc2ccc(Nc3ccccc3C(=O)O)cc2)cc1Cl — 7.3-fold higher, 88 µM
- O=C(O)c1c(Nc2ccc(CCc3ccc(Cl)c(Cl)c3)cc2)cccc1C(F)(F)F — 5.8-fold higher, 70 µM
- Cc1ccc(CCc2ccc(Nc3ccc([N+](=O)[O-])cc3C(=O)O)cc2)cc1C — the same, 12 µM
- O=C(O)c1cc(Nc2ccc(CCc3ccc(Cl)c(Cl)c3)cc2)ccc1C(F)(F)F — higher, > 100 µM
- COc1ccc(CCCc2ccc(Nc3ccc(F)cc3C(=O)O)cc2)cc1 — within 1.5-fold, 14 µM
- O=C(O)c1ccccc1Nc1ccc(CCCc2cc(Cl)cc(Cl)c2)cc1 — 4-fold lower, 3 µM
- O=C(O)c1ccccc1Nc1ccc(CCc2ccc(Cl)cc2Cl)cc1 — higher, > 100 µM
- COc1ccc(CCc2ccc(Nc3ccccc3C(=O)O)cc2)cc1 — higher, > 100 µM
- COc1ccc(CCCc2ccc(Nc3ccccc3C(=O)O)cc2)cc1 — 2.5-fold higher, 30 µM
- O=C(O)c1cc([N+](=O)[O-])ccc1Nc1ccc(CCN2CCC3CCCCC3C2)cc1 (configuration not stated) — 2.4-fold lower, 5 µM
- Cc1ccc(CCc2ccc(Nc3ccccc3C(=O)O)cc2)cc1C — higher, > 100 µM
- COc1ccc(CCCc2ccc(Nc3cc(F)ccc3C(=O)O)cc2)cc1 — within 1.5-fold, 14 µM
- O=C(O)c1ccccc1Nc1ccc(CCc2cc(Cl)cc(Cl)c2)cc1 — higher, > 100 µM
- O=C(O)c1cccnc1Nc1ccc(CCCc2ccc(Cl)c(Cl)c2)cc1 — 5-fold higher, 60 µM
- CCCCN(CCCC)c1ccc(CCc2ccc(Nc3ccc([N+](=O)[O-])cc3C(=O)O)cc2)cc1 — within 1.5-fold, 15 µM
- CCN(CC)c1ccc(Nc2ccc(CCc3ccc(Cl)c(Cl)c3)cc2)c(C(=O)O)c1 — higher, > 100 µM
- O=C(O)c1ccc(C(F)(F)F)cc1Nc1ccc(CCc2ccc(Cl)c(Cl)c2)cc1 — 2.2-fold higher, 27 µM
- O=C(O)c1cc([N+](=O)[O-])ccc1Nc1ccc(CCc2ccc(Cl)c(Cl)c2)cc1 — 3.6-fold higher, 43 µM
- Cc1ccc(Nc2ccc(CCCc3ccc(C)c(C)c3)cc2)c(C(=O)O)c1 — within 1.5-fold, 16 µM
- O=C(O)c1ccccc1Nc1ccc(CCCc2ccccc2)cc1 — within 1.5-fold, 14 µM
- O=C(O)c1ccccc1Nc1ccc(CCCc2ccc(Cl)cc2Cl)cc1 — 6-fold lower, 2 µM
- O=C(O)c1ccccc1Nc1ccc(CCCc2ccc(F)c(C(F)(F)F)c2)cc1 — 2.4-fold lower, 5 µM
- O=C(O)c1ccccc1Nc1ccc(CCc2ccc(Cl)cc2)cc1 — higher, > 100 µM
- Cc1ccc(CCCc2ccc(Nc3ccc(F)cc3C(=O)O)cc2)cc1C — higher, > 100 µM
- O=C(O)c1cc([N+](=O)[O-])ccc1Nc1ccc(CCc2ccc(Cl)c(C(F)(F)F)c2)cc1 — within 1.5-fold, 16 µM
- O=C(O)c1ccccc1Nc1ccc(CCCc2cccc(Br)c2)cc1 — 6-fold lower, 2 µM

assay: Inhibition of amyloid beta (1 to 40) aggregation by beta amyloid self seeding thioflavin T assay
How it was run: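 Compound was incubated with 30 μM Aβ(1-40) in 50 mM NaPi, 150 mM NaCl, 1 M urea, 0.02% w/v NaN3, pH 7.5. Thioflavin T at 5 µM was added after fibril formation, and fluorescence was read as β-sheet fibril content. IC50 came from eight concentrations by logit transformation of the titration curves. Values are the mean of two separate experiments.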

Point of comparison: `CCCCN(CCCC)c1ccc(CCc2ccc(Nc3ccc([N+](=O)[O-])cc3C(=O)O)cc2)cc1`, IC50 1 µM. Against it:
- O=C(O)c1cc([N+](=O)[O-])ccc1Nc1ccc(CCc2ccccc2)cc1 — 1.5-fold higher, 1.5 µM
- CCN(CC)c1ccc(CCCc2ccc(Nc3ccccc3C(=O)O)cc2)cc1 — the same, 1 µM
- O=C(O)c1cc([N+](=O)[O-])ccc1Nc1ccc(CCc2ccc(F)c(F)c2)cc1 — 4-fold higher, 4 µM
- O=C(O)c1ccccc1Nc1ccc(CCc2cccc(Cl)c2)cc1 — 19-fold higher, 19 µM
- Cc1ccc(CCc2ccc(Nc3ccccc3C(=O)O)cc2)cc1Cl — the same, 1 µM
- O=C(O)c1c(Nc2ccc(CCc3ccc(Cl)c(Cl)c3)cc2)cccc1C(F)(F)F — 10-fold lower, 0.1 µM
- Cc1ccc(CCCc2ccc(Nc3cc(F)ccc3C(=O)O)cc2)cc1C — 5.4-fold higher, 5.4 µM
- Cc1ccc(CCc2ccc(Nc3ccc([N+](=O)[O-])cc3C(=O)O)cc2)cc1C — 2-fold higher, 2 µM
- O=C(O)c1cc(Nc2ccc(CCc3ccc(Cl)c(Cl)c3)cc2)ccc1C(F)(F)F — 35-fold higher, 35 µM
- COc1ccc(CCCc2ccc(Nc3ccc(F)cc3C(=O)O)cc2)cc1 — 10-fold higher, 10 µM
- O=C(O)c1ccccc1Nc1ccc(CCCc2cc(Cl)cc(Cl)c2)cc1 — 3-fold higher, 3 µM
- O=C(O)c1ccccc1Nc1ccc(CCc2ccc(Cl)cc2Cl)cc1 — 51-fold higher, 51 µM
- COc1ccc(CCc2ccc(Nc3ccccc3C(=O)O)cc2)cc1 — higher, > 100 µM
- COc1ccc(CCCc2ccc(Nc3ccccc3C(=O)O)cc2)cc1 — 17-fold higher, 17 µM
- O=C(O)c1cc([N+](=O)[O-])ccc1Nc1ccc(CCN2CCC3CCCCC3C2)cc1 (configuration not stated) — the same, 1 µM
- Cc1ccc(CCc2ccc(Nc3ccccc3C(=O)O)cc2)cc1C — 10-fold higher, 10 µM
- COc1ccc(CCCc2ccc(Nc3cc(F)ccc3C(=O)O)cc2)cc1 — 9-fold higher, 9 µM
- O=C(O)c1ccccc1Nc1ccc(CCc2cc(Cl)cc(Cl)c2)cc1 — 15-fold higher, 15 µM
- O=C(O)c1cccnc1Nc1ccc(CCCc2ccc(Cl)c(Cl)c2)cc1 — 5-fold higher, 5 µM
- CCN(CC)c1ccc(Nc2ccc(CCc3ccc(Cl)c(Cl)c3)cc2)c(C(=O)O)c1 — 53-fold higher, 53 µM
- O=C(O)c1ccc(C(F)(F)F)cc1Nc1ccc(CCc2ccc(Cl)c(Cl)c2)cc1 — 4-fold higher, 4 µM
- O=C(O)c1cc([N+](=O)[O-])ccc1Nc1ccc(CCc2ccc(Cl)c(Cl)c2)cc1 — 2-fold lower, 0.5 µM
- Cc1ccc(Nc2ccc(CCCc3ccc(C)c(C)c3)cc2)c(C(=O)O)c1 — 3-fold higher, 3 µM
- O=C(O)c1ccccc1Nc1ccc(CCCc2ccccc2)cc1 — 5-fold higher, 5 µM
- O=C(O)c1ccccc1Nc1ccc(CCCc2ccc(Cl)cc2Cl)cc1 — 2-fold higher, 2 µM
- O=C(O)c1ccccc1Nc1ccc(CCCc2ccc(F)c(C(F)(F)F)c2)cc1 — 3-fold higher, 3 µM
- O=C(O)c1ccccc1Nc1ccc(CCc2ccc(Cl)cc2)cc1 — 3-fold higher, 3 µM
- Cc1ccc(CCCc2ccc(Nc3ccc(F)cc3C(=O)O)cc2)cc1C — the same, 1 µM
- O=C(O)c1cc([N+](=O)[O-])ccc1Nc1ccc(CCc2ccc(Cl)c(C(F)(F)F)c2)cc1 — the same, 1 µM
- O=C(O)c1ccccc1Nc1ccc(CCCc2cccc(Br)c2)cc1 — 3-fold higher, 3 µM
